Source: PubChem
A selection: hits, their analogues and other compounds. The true share with any hit is near 12%.
CHOP inhibitor: blocks CHOP induction under ER stress. CHO-K1 CHOP-promoter luciferase, tunicamycin-induced, 15-18 h. hit rate 3.8% among 220,000. AID 2732. inhibition, % at 10 µM;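 active means compounds that reduced the stress-induced luciferase reporter signal by more than about 70% of percent inhibition, limit read from the data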
PKD1 kinase inh: PKD1 (human) kinase inhibition. hit rate 0.056% among 200,000. AID 797. inhibition, % (no concentration beside the values). PKD1 kinase fluorescence polarization assay. Q15139
L major viab: reduces viability of Leishmania major promastigotes; resazurin fluorescence viability; inhibition, % at 10 µM; hit rate 9% among 200,000; AID 1063;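 further: promastigotes grown with compound for 44 hours at 28 °C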
Rad51 HR inh: blocks human Rad51 in homologous recombination; hRad51 DNA strand exchange, fluorescence dequenching; AID 1385; Q06609; hit rate 0.085% among 200,000; inhibition, % at 10 µM;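 active means inhibition above 40% at the single screening dose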
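material = hRad51 filaments on single-stranded DNA | reagent = Donor/quencher-labelled 47-bp dsDNA substrate | compound = 10 µM final, single point | schedule = strand-exchange reaction 15 min at room temperature | measured by = fluorescein emission 520 nm, excitation 485 nm | read-out basis = % inhibition versus plate control and blank means | benchmarks = plate controls and plate blanks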
Arbovirus anti: antivirals against arbovirus infection. arbovirus infection cell-based antiviral screen. inhibition, % at 10 µM. hit rate 0.37% among 200,000. AID 1251; in the data active means inhibition above about 30%
Wee1 stabilizer: human Wee1 degradation inhibition, primary screen; reporter increase, % at 5 µM; P30291; HeLa Luc-Wee1K328M stability, luciferase luminescence; 100% = proteasome inhibitor MG132 effect; hit rate 1.2% among 220,000;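 active means activation above the mean of all tested compounds plus 3 SD, set per screening run, cut at about 8.8% in these data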;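 further: cells exposed to compound for 20 h before luminescence read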
Target sequence (P30291 whole entry K328M): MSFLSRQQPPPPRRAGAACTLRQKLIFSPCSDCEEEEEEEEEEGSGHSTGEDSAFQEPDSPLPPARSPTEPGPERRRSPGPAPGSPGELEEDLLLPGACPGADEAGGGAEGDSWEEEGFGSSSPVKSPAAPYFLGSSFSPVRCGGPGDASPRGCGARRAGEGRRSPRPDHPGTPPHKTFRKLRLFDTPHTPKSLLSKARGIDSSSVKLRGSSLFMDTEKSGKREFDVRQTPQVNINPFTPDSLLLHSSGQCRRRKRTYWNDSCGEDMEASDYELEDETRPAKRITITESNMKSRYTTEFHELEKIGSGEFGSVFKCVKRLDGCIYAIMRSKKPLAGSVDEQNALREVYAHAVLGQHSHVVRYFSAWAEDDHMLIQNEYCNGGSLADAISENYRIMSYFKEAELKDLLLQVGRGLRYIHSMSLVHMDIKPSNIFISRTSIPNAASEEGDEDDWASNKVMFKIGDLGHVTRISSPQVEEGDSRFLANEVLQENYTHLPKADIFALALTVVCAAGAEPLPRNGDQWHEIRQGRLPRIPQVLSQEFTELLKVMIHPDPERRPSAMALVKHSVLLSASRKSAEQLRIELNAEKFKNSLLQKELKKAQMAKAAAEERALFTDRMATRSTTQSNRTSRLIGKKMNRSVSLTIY
Large screens that a line does not name were inactive. Unless noted, no stated cut-off is given here; in the data, active means inhibition above about 50%; inactive means the rest.

O=C(NC1CCN(Cc2ccccc2)CC1)C12CC3CC(CC(C3)C1)C2	L major viab 88
C/C(=N\NC(=O)c1ccccc1)c1nc2ccccc2n1C	Arbovirus anti 41 (no result: Rad51 HR inh)
O=C1CN(C(=O)CSc2nc(-c3ccc(Cl)cc3)cs2)c2ccccc2N1	none
O=S(=O)(NCC(c1cccnc1)N1CCN(c2ccc(F)cc2)CC1)c1ccc(F)cc1 (stereo unspecified)	CHOP inhibitor 94, L major viab 91
O=[N+]([O-])c1cccnc1Oc1ccc(C2SCCS2)cc1	none (no result: PKD1 kinase inh, L major viab, Arbovirus anti)
Brc1ccc(-c2csc(N/N=C/c3ccco3)n2)cc1	none
O=C(CCN1CCc2ccccc2C(c2ccccc2)C1)c1ccc2c(c1)OCCO2 (stereo unspecified)	L major viab 100
O=C(NCCc1ccccc1)C(=O)Nc1ccc([N+](=O)[O-])cc1	none (no result: Rad51 HR inh)
COc1ccc([N+](=O)[O-])cc1N(CC(=O)Nc1ccccc1C(=O)NC(C)C)S(C)(=O)=O	none
Cc1ccc2nc(-c3cccnc3)c(NC3CCCCC3)n2c1	L major viab 88
COCCNC(=S)N(CCc1c(C)[nH]c2ccc(Cl)cc12)Cc1cccs1	L major viab 53
CCOc1cc(CNCc2ccncc2)cc(Cl)c1OC	L major viab 89 (no result: Rad51 HR inh)
CCCCCOc1ccc(/C=c2\sc3nc(=O)c(-c4ccccc4)nn3c2=O)cc1OC	none
O=C(Nc1ccc(F)cc1)Nc1ccccc1C(=O)NCCN1CCNC1=O	none (no result: PKD1 kinase inh, L major viab, Arbovirus anti)
O=C(O)CC12CC3CC(C1)CC(n1ncc(NCc4ccco4)c(Cl)c1=O)(C3)C2	none (no result: PKD1 kinase inh, L major viab, Arbovirus anti)
O=C(NCCCN1CCOCC1)c1sc2cc(F)ccc2c1Cl	L major viab 93
Cc1cccc(N2C(=O)CC(Sc3nc(C)c4c(n3)CCCC4)C2=O)c1 (stereo unspecified)	none
O=C(N[C@@H](c1ccccc1)[C@H](O)c1ccccc1)[C@@H]1CCCN1C(=O)OCc1ccccc1	none (no result: CHOP inhibitor, PKD1 kinase inh, L major viab, Arbovirus anti, Wee1 stabilizer)
COc1ccc(/C=C/C(=O)Nc2nnc(C(C)C)s2)cc1OC	none (no result: PKD1 kinase inh, L major viab, Rad51 HR inh, Arbovirus anti)
O=C(COC(=O)Cc1ccc(Cl)cc1)Nc1c(F)cccc1F	none
CN(C)CCCN(C(=O)c1ccc2c(c1)CCCC2)c1nc2ccc(F)cc2s1	L major viab 73.5
CCOC(=O)CN1C(=O)S/C(=C/c2cccc([N+](=O)[O-])c2O)C1=O	Wee1 stabilizer 10
Cc1cc(C)c(S(=O)(=O)Nc2ccc3c(c2)CCC3)c(C)c1	CHOP inhibitor 84, L major viab 91
CC(=O)c1sccc1NC(=O)c1ccccc1C(=O)O	none (no result: PKD1 kinase inh, L major viab, Arbovirus anti)
CSC1CCCCC1(O)CSc1nc2c(cc1C#N)CCCC2 (stereo unspecified)	CHOP inhibitor 85
O=C(CCCOc1ccccc1)NC(=S)Nc1ccccc1	none
CC1CCC(NC(=O)C2CC(=O)N(c3ccc4c(c3)OCCO4)C2)CC1 (stereo unspecified)	none
NC(=O)COC(=O)c1ccccc1Nc1ccc(SC(F)F)cc1	none
COc1ccc(CC(=O)NCc2csc(-c3cccs3)n2)cc1OC	none (no result: PKD1 kinase inh, L major viab, Arbovirus anti)
Cc1cc(C(=O)NN)c(Cl)cc1Cl	none (no result: PKD1 kinase inh, L major viab, Arbovirus anti)
CCOc1ccc(C(C)(C)C)cc1S(=O)(=O)N1CC(C)OC(C)C1 (stereo unspecified)	L major viab 64
Cc1cccc(NC(=O)C(=O)NCC2CCCO2)c1 (stereo unspecified)	Wee1 stabilizer 8.8
Cc1nc(-c2cccnc2)sc1C(=O)Nc1ccc(Cl)cc1	CHOP inhibitor 81
CCCNc1nc(Nc2ccc(C)cc2)nc(N2CCCC2)n1	CHOP inhibitor 70, L major viab 89
Cc1cc(C)cc(NC2=NCC(=O)N2Cc2ccccc2)c1	none
Cc1ccc2cc(C#N)c(N3CCN(C)CC3)nc2c1	none
C(#CC12CC3CC(CC(C3)C1)C2)CN1CCOCC1	none
CC(C)(C)n1nnnc1C(c1cccs1)N(Cc1cccnc1)Cc1ccco1 (stereo unspecified)	L major viab 79
CCOC(=O)N1CCC(N2CCN(S(=O)(=O)c3ccc(NC(C)=O)cc3)CC2)CC1	none
N#CC(c1cccc(C(F)(F)F)c1)(c1ncc(C(F)(F)F)cc1Cl)N1CCOCC1 (stereo unspecified)	L major viab 96
CCOc1ccc(NC(=S)NC(=O)c2c(Cl)c(C)nn2C)c([N+](=O)[O-])c1	CHOP inhibitor 73
CCN(CC)c1ccc(NC(=O)CCCOc2cccc(C)c2)cc1	Rad51 HR inh 41.5
COC(=O)/C=c1\[nH]c2nnc(C)n2c1=O	none (no result: PKD1 kinase inh, L major viab, Arbovirus anti)
Fc1cc(NC(=S)NCc2ccc(CNC(=S)Nc3ccc(Cl)c(F)c3)cc2)ccc1Cl	CHOP inhibitor 84 (no result: PKD1 kinase inh, L major viab, Arbovirus anti)
Cc1cccn2c(=O)c(C=O)c(N3CCN(c4ccc(F)cc4)CC3)nc12	none
N#CC1=C(N)NC(SCc2ccc(Br)cc2)=C(C#N)C12CCCCC2	CHOP inhibitor 93, L major viab 98 (no result: Rad51 HR inh)
Cc1cc2c(c(=O)o1)C(C(C)C)C(C#N)=C(N)O2 (stereo unspecified)	none
Nc1ccc(N2CCN(c3cccc(Cl)c3)CC2)cc1	L major viab 89 (no result: Rad51 HR inh)
Cc1cc(C)c(CSc2ncc(-c3ccc([N+](=O)[O-])cc3)[nH]2)c(C)c1	CHOP inhibitor 75, L major viab 97
CC(=O)Nc1ccc(-c2nnc(SCc3c(C)cc(C)cc3C)n2C)cc1	L major viab 76.1
Cc1nnc(SCc2nc3scc(-c4ccccc4)c3c(=O)[nH]2)s1	none (no result: PKD1 kinase inh, L major viab, Rad51 HR inh, Arbovirus anti)
CCN(CC)CC#CCC(O)(c1ccccc1)C1CCCC1 (stereo unspecified)	L major viab 72.7
O=C(O)c1ccccc1-c1ccccc1C(=O)NCc1cccc(C(F)(F)F)c1	none
O=C(NNC(=O)c1ccc(Cl)cc1Cl)c1ccncc1	none
Cc1ccc(-c2csc(=Nc3cccnc3)n2CCCn2ccnc2)cc1C	L major viab 95
O=C(NCCC1=CCCCC1)c1cccc2c1C(=O)N(C1CCCCC1)C2	CHOP inhibitor 84.8
c1ccc(-c2nnc(OCCN3CCOCC3)c3ccccc23)cc1	L major viab 83
CC1CN(C(=O)/C=C/c2ccc([N+](=O)[O-])s2)CC(C)O1 (stereo unspecified)	L major viab 82.4
CCOC(=O)CSc1nnc(CSc2nc3sc4c(c3c(=O)[nH]2)CCCC4)n1-c1ccccc1	none
CCCCC#Cc1nc(N)c2ncn([C@@H]3O[C@H](C(=O)NCC)[C@@H](O)[C@H]3O)c2n1	none (no result: PKD1 kinase inh, L major viab, Rad51 HR inh, Arbovirus anti, Wee1 stabilizer)
NS(=O)(=O)c1ccc(NC(=O)COC(=O)c2ccc(Cl)cc2[N+](=O)[O-])cc1	Wee1 stabilizer 11 (no result: PKD1 kinase inh, L major viab, Arbovirus anti)
O=C(O)/C=C/c1ccc(S(=O)(=O)N2CCN(CCN3C(=O)C4C5C=CC(C5)C4C3=O)CC2)cc1 (stereo unspecified)	none (no result: PKD1 kinase inh, L major viab, Rad51 HR inh, Arbovirus anti)
O=C(CSc1nnc(NC(=O)c2c(F)cccc2F)s1)Nc1ccc(F)cc1	Arbovirus anti 36.9, Wee1 stabilizer 10.2
